{"data": "Published values from different studies", "ADRB2": "Beta-2 adrenergic receptor (ADRB2, Homo sapiens, UniProt P07550)", "SLC22A2": "Solute carrier family 22 member 2 (SLC22A2, Homo sapiens, UniProt O15244)", "CNR2": "Cannabinoid receptor 2 (CNR2, Homo sapiens, UniProt P34972)", "Akr1b1": "Aldo-keto reductase family 1 member B1 (Akr1b1, Rattus norvegicus, UniProt P07943)", "MMP2": "72 kDa type IV collagenase (MMP2, Homo sapiens, UniProt P08253)", "HDAC10": "Polyamine deacetylase HDAC10 (HDAC10, Homo sapiens, UniProt Q969S8)", "note": "Each line is one published result; the experiments were not run side by side."}
{"Structure (SMILES)": "COc1cc(N)c(Cl)cc1C(=O)NC1CCN(CCCOc2ccc(F)cc2)CC1OC (stereo not shown)", "target": "ADRB2", "assay": "ligand displacement, radioligand", "setting": "cell membranes", "IC50 [µM]": 587}
{"Structure (SMILES)": "CN(C(=O)n1cnc(-c2ccc[n+]([O-])c2)c1)C1CCCCC1", "target": "SLC22A2", "assay": "transporter uptake, inhibitor", "test system": "MDCK-II", "IC50 [µM]": "> 33.3"}
{"Structure (SMILES)": "COc1ccc2nc(N(CCN3CCCC3)C(=O)c3ccc(Cl)s3)sc2c1", "target": "Short transient receptor potential channel 6 (Trpc6, Mus musculus, UniProt Q61143)", "assay": "calcium signal, fluorescence", "IC50 [µM]": 33}
{"Structure (SMILES)": "Cc1c(C(=O)NN2CCCCC2)nc(-c2ccc(Cl)cc2Cl)n1-c1ccc(OS(=O)(=O)CCCC(F)(F)F)cc1", "target": "CNR2", "assay": "GTPγS binding, antagonist", "setting": "cell membranes", "IC50 [µM]": 0.32}
{"Structure (SMILES)": "COc1ccc2nc(/N=C3/NC(=O)C(=Cc4ccc(O)cc4)S3)sc2c1", "target": "Akr1b1", "assay": "enzyme activity, inhibitor, absorbance", "setting": "pH 6.2", "IC50 [µM]": 1.3}
{"Structure (SMILES)": "CCS(=O)(=O)N1CC(CC#N)(n2cc(-c3ncnc4[nH]ccc34)cn2)C1", "target": "SLC22A2", "assay": "transporter uptake, inhibitor, radiometric", "setting": "2 min", "IC50 [µM]": 11.6}
{"Structure (SMILES)": "CN1CCN(c2ccc(Nc3ncc4cc(C#N)c(=O)n(C5CCCC5)c4n3)cc2)CC1", "target": "Casein kinase I isoform alpha (CSNK1A1, Homo sapiens, UniProt P48729)", "assay": "enzyme activity, inhibitor", "IC50 [µM]": "> 10"}
{"Structure (SMILES)": "NCC1OC(c2ccccc2)Cc2c1ccc(O)c2O (stereo not shown)", "target": "ADRB2", "assay": "ligand displacement, radioligand", "setting": "cell membranes", "IC50 [µM]": 84.7}
{"Structure (SMILES)": "Cn1cc(-c2cc3cc(-c4cc(C(=O)NCc5ccc(C(=O)O)cc5)nn4C)ccc3[nH]2)cn1", "target": "MMP2", "assay": "enzyme activity, inhibitor", "IC50 [µM]": "> 20"}
{"Structure (SMILES)": "Cc1c(C(=O)Nc2ccc(C(F)(F)F)cn2)nc(-c2ccc(Cl)cc2Cl)n1-c1ccc(OS(=O)(=O)CCC(F)(F)F)cc1", "target": "CNR2", "assay": "GTPγS binding, antagonist", "setting": "cell membranes", "IC50 [µM]": 0.133}
{"Structure (SMILES)": "COc1ccc2nc(/N=C3/NC(=O)C(=Cc4ccccc4)S3)sc2c1", "target": "Akr1b1", "assay": "enzyme activity, inhibitor, absorbance", "setting": "pH 6.2", "IC50 [µM]": "> 50"}
{"Structure (SMILES)": "CCNC(=O)c1nc(-c2ccc3[nH]c(-c4nc(C)no4)cc3c2)c(C)[nH]1", "target": "MMP2", "assay": "enzyme activity, inhibitor", "IC50 [µM]": "> 20"}
{"Structure (SMILES)": "COc1cc(O)c(CC=C(C)C)c2c1C(=O)CC(c1ccc(O)cc1)O2 (stereo not shown)", "target": "Cytochrome P450 1B1 (CYP1B1, Homo sapiens, UniProt Q16678)", "assay": "enzyme activity, inhibitor, fluorescence", "setting": "15 min, pH 7.4", "IC50 [µM]": 0.48}
{"Structure (SMILES)": "Cn1c(=O)c([N+](=O)[O-])c(Cl)c2ccccc21", "target": "Adenylate cyclase type 8 (Homo sapiens, UniProt P40145)", "assay": "cAMP, inhibitor", "IC50 [µM]": 1.6}
{"Structure (SMILES)": "CCCC[C@H](NC(=O)C1CN(C)C1)c1ncc(-c2cc3ccccc3nc2OC)[nH]1", "target": "HDAC10", "assay": "enzyme activity, inhibitor", "IC50 [µM]": 0.075}
{"Structure (SMILES)": "CN(CCC(=O)O)C(=O)c1ccc2c(c1)CC[C@@H]1[C@@H]2CC[C@]2(C)C(c3cncc(F)c3)=CC[C@@H]12", "target": "Ileal sodium/bile acid cotransporter (SLC10A2, Homo sapiens, UniProt Q12908)", "assay": "transporter uptake, inhibitor", "IC50 [µM]": 49}
{"Structure (SMILES)": "O=C(NO)c1ccc(CN(c2cnccn2)c2cnccn2)cc1", "target": "HDAC10", "assay": "enzyme activity, inhibitor, fluorescence", "IC50 [µM]": "> 10"}
{"Structure (SMILES)": "CN/C(=N/CCSCc1nc[nH]c1C)NC#N", "target": "SLC22A2", "assay": "transporter uptake, inhibitor", "test system": "MDCK-II", "IC50 [µM]": 17}
{"Structure (SMILES)": "O=C(O)CSc1nnc(Br)n1-c1ccc(C2CC2)c2ccccc12", "target": "SLC22A2", "assay": "transporter uptake, inhibitor", "test system": "MDCK-II", "setting": "5 min", "IC50 [µM]": "> 300"}
